Test results: ChEMBL document CHEMBL5260840 (J Med Chem, 2019)

Experiments:
[1] = target: T1, DDB1- and CUL4-associated factor 15/Bromodomain-containing protein 7 (Homo sapiens) (UniProt Q9NPI1+Q66K64); assay: PROTAC activity at DCAF15/BRD7 in human HeLa cells assessed as remaining BRD7 protein level at 1 uM incubated for 16 hrs by Western blot analysis relative to control; assay type: cell-based
[2] = target: T1, DDB1- and CUL4-associated factor 15/Bromodomain-containing protein 7 (Homo sapiens); assay: PROTAC activity at DCAF15/BRD7 in human HeLa cells assessed as remaining BRD7 protein level at 1 uM incubated for 4 hrs by Western blot analysis relative to control; assay type: cell-based
[3] = target: T2, DDB1- and CUL4-associated factor 15/Bromodomain-containing protein 9 (Homo sapiens) (UniProt Q9H8M2+Q66K64); assay: PROTAC activity at DCAF15/BRD9 in human HeLa cells assessed as remaining BRD9 protein level at 1 uM incubated for 4 hrs by Western blot analysis relative to control; assay type: cell-based
T2 sequence (Q66K64 whole entry, looked up, one chain of several): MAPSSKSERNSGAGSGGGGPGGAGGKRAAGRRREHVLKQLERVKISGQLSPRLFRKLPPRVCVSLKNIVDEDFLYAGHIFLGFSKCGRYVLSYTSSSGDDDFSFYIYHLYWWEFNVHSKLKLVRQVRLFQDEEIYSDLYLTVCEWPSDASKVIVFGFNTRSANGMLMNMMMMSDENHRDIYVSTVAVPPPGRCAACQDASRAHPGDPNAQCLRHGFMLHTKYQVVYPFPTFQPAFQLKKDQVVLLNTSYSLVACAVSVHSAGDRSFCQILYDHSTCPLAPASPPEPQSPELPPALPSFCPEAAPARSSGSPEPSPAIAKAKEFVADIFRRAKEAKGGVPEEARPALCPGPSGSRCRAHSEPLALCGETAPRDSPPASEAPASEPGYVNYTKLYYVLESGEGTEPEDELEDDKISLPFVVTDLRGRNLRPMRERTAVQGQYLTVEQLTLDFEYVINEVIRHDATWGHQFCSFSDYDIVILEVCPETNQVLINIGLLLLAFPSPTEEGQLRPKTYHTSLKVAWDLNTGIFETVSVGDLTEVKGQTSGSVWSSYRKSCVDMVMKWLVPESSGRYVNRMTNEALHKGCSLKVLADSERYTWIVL

[4] = target: T2, DDB1- and CUL4-associated factor 15/Bromodomain-containing protein 9 (Homo sapiens); assay: PROTAC activity at DCAF15/BRD9 in human HeLa cells assessed as remaining BRD9 protein level at 1 uM incubated for 16 hrs by Western blot analysis relative to control; assay type: cell-based
[5] = target: T3, von Hippel-Lindau disease tumor suppressor/Bromodomain-containing protein 7 (Homo sapiens) (UniProt Q9NPI1+P40337); assay: PROTAC activity at VHL/BRD7 in human HeLa cells assessed as remaining BRD7 protein level at 1 uM incubated for 4 hrs by Western blot analysis relative to control; assay type: cell-based
T3 sequence (P40337 whole entry, looked up): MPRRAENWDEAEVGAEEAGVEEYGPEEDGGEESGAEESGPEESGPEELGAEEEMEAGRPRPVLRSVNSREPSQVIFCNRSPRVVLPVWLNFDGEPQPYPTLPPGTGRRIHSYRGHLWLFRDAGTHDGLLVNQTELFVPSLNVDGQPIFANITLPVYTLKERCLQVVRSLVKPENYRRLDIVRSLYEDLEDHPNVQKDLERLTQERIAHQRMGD
T3 sequence (Q9NPI1 whole entry, looked up): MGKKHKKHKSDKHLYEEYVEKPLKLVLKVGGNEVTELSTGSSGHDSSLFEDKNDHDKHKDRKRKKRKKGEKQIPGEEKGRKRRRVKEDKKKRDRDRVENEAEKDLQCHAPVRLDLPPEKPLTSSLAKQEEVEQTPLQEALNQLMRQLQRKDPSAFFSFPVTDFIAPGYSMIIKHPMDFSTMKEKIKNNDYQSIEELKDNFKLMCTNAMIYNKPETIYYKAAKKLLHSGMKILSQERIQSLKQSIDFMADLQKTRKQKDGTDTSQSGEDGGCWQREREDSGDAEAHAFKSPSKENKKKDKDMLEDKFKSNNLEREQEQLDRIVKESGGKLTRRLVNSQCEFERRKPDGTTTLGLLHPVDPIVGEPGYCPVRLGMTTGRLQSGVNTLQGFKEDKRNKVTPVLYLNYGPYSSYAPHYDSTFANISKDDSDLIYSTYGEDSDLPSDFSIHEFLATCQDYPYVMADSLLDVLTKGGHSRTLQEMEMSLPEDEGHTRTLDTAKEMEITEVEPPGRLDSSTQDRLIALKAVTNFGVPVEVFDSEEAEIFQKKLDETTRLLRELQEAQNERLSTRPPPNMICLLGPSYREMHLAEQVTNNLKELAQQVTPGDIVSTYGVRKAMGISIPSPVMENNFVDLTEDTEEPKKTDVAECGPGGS

[6] = target: T3, von Hippel-Lindau disease tumor suppressor/Bromodomain-containing protein 7 (Homo sapiens); assay: PROTAC activity at VHL/BRD7 in human HeLa cells assessed as remaining BRD7 protein level at 1 uM incubated for 16 hrs by Western blot analysis relative to control; assay type: cell-based
[7] = target: T4, von Hippel-Lindau disease tumor suppressor/Bromodomain-containing protein 9 (Homo sapiens) (UniProt Q9H8M2+P40337); assay: PROTAC activity at VHL/BRD9 in human HeLa cells assessed as protein degradation at 1 uM incubated for 4 hrs by Western blot analysis relative to control; assay type: cell-based
T4 sequence (P40337 whole entry, looked up, one chain of several): as the sequence (P40337 whole entry, looked up) above
How it was run: (§1)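 HeLa cells treated with compound for the stated time before harvest; BRD9, BRD7 and β-actin detected by Western blot with β-actin loading control; band intensities quantified.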

[8] = target: T5, Von Hippel-Lindau disease tumor suppressor/Elongin B/Elongin C (Homo sapiens) (UniProt P40337+Q15370+Q15369); assay: Negative co-operative binding affinity to 6His-tagged human VHL/ElonginC/ElonginB expressed in Escherichia coli BL21 (DE3) cells assessed as change in enthalpy in the presence of BRD9-BD as complex with compound by ITC analysis
T5 sequence (P40337 whole entry, looked up): as above
T5 sequence (Q15369 whole entry, looked up): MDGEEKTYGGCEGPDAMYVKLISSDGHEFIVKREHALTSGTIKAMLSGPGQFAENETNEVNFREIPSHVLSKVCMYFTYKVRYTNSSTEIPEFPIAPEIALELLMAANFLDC
T5 sequence (Q15370 whole entry, looked up): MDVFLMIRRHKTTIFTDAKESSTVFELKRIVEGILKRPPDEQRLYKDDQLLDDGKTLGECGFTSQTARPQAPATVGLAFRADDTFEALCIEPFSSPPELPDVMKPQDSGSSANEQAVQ

[9] = target: T3, von Hippel-Lindau disease tumor suppressor/Bromodomain-containing protein 7 (Homo sapiens); assay: PROTAC activity at VHL/BRD7 in human HeLa cells assessed as protein degradation at 1 uM incubated for 4 hrs by Western blot analysis relative to control; assay type: cell-based
[10] = target: T4, von Hippel-Lindau disease tumor suppressor/Bromodomain-containing protein 9 (Homo sapiens); assay: PROTAC activity at VHL/BRD9 in human HeLa cells assessed as protein degradation at 1 uM incubated for 16 hrs by Western blot analysis relative to control; assay type: cell-based; how it was run: as §1
[11] = target: T5, Von Hippel-Lindau disease tumor suppressor/Elongin B/Elongin C (Homo sapiens); assay: Co-operative binding affinity to 6His-tagged human VHL/ElonginC/ElonginB expressed in Escherichia coli BL21 (DE3) cells assessed as maximal intensity in the presence of BRD9-BD as complex with compound incubated for 1 hrs by AlphaLISA proximity assay
[12] = target: T5, Von Hippel-Lindau disease tumor suppressor/Elongin B/Elongin C (Homo sapiens); assay: Negative co-operative binding affinity to 6His-tagged human VHL/ElonginC/ElonginB expressed in Escherichia coli BL21 (DE3) cells assessed as total gibb's free energy change in the presence of BRD9-BD as complex with compound by ITC analysis
[13] = target: T5, Von Hippel-Lindau disease tumor suppressor/Elongin B/Elongin C (Homo sapiens); assay: Negative co-operative binding affinity to 6His-tagged human VHL/ElonginC/ElonginB expressed in Escherichia coli BL21 (DE3) cells assessed as change in entropy in the presence of BRD9-BD as complex with compound by ITC analysis
[14] = target: T6, Bromodomain-containing protein 9 (Homo sapiens) (UniProt Q9H8M2); assay: Binding affinity to 6His-tagged human BRD9 bromodomain (134 to 239 residues) expressed in Escherichia coli BL21 (DE3) cells assessed as gibbs free energy change by ITC analysis
T6 sequence (whole entry): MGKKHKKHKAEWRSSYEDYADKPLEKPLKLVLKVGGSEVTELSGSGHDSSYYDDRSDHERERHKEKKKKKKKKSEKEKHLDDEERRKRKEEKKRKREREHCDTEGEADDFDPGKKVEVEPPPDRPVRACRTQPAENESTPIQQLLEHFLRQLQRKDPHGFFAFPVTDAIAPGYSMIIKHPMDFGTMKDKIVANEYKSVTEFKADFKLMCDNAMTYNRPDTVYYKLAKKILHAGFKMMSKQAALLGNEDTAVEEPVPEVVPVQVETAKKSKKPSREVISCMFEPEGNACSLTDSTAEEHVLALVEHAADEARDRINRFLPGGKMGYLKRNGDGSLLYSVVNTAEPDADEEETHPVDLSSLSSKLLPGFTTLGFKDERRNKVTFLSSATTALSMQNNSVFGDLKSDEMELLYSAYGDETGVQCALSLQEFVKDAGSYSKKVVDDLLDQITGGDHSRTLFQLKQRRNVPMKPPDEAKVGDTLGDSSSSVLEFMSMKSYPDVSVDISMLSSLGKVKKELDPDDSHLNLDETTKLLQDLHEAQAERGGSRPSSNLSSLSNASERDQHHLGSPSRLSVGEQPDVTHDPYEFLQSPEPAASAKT

[15] = target: T5, Von Hippel-Lindau disease tumor suppressor/Elongin B/Elongin C (Homo sapiens); assay: Binding affinity to 6His-tagged human VHL/ElonginC/ElonginB expressed in Escherichia coli BL21 (DE3) cells assessed as change in enthalpy by ITC analysis
[16] = target: T6, Bromodomain-containing protein 9 (Homo sapiens); assay: Binding affinity to 6His-tagged human BRD9 bromodomain (134 to 239 residues) expressed in Escherichia coli BL21 (DE3) cells assessed as change in entropy by ITC analysis
[17] = target: T5, Von Hippel-Lindau disease tumor suppressor/Elongin B/Elongin C (Homo sapiens); assay: Binding affinity to 6His-tagged human VHL/ElonginC/ElonginB expressed in Escherichia coli BL21 (DE3) cells assessed as change in entropy by ITC analysis
[18] = target: T3, von Hippel-Lindau disease tumor suppressor/Bromodomain-containing protein 7 (Homo sapiens); assay: PROTAC activity at VHL/BRD7 in human HeLa cells assessed as protein degradation at 1 uM incubated for 16 hrs by Western blot analysis relative to control; assay type: cell-based
[19] = target: T4, von Hippel-Lindau disease tumor suppressor/Bromodomain-containing protein 9 (Homo sapiens); assay: PROTAC activity at VHL/BRD9 in human HeLa cells assessed as remaining BRD9 protein level at 1 uM incubated for 16 hrs by Western blot analysis relative to control; assay type: cell-based; how it was run: as §1
[20] = target: T6, Bromodomain-containing protein 9 (Homo sapiens); assay: Binding affinity to 6His-tagged human BRD9 bromodomain (134 to 239 residues) expressed in Escherichia coli BL21 (DE3) cells assessed as change in enthalpy by ITC analysis

T1 sequence (Q66K64 whole entry, looked up): as the sequence (Q66K64 whole entry, looked up, one chain of several) above
T1 sequence (Q9NPI1 whole entry, looked up): as the sequence (Q9NPI1 whole entry, looked up) above

Row | Activity [1] [%] | Activity [2] [%] | Activity [3] [%] | Activity [4] [%] | Activity [5] [%] | Activity [6] [%] | Activity [7] [%] | deltaH [8] [kcal/mol] | Activity [9] [%] | Activity [10] [%] | Activity [11] | deltaG [12] [kcal/mol] | -TdeltaS [13] [kcal/mol] | deltaG [14] [kcal/mol] | deltaH [15] [kcal/mol] | -TdeltaS [16] [kcal/mol] | -TdeltaS [17] [kcal/mol] | Activity [18] [%] | Activity [19] [%] | deltaH [20] [kcal/mol] | SMILES
1 | 86 | 101 | 125 | 81 | – | – | – | – | – | – | – | – | – | – | – | – | – | – | – | – | COc1cc(-c2cn(C)c(=O)c3cnccc23)cc(OC)c1CN1CCN(CCOCCOCC(=O)NCc2ccc(S(=O)(=O)Nc3cccc4c(Cl)c[nH]c34)cc2)CC1
2 | – | – | – | – | 68 | 83 | 20 | -6.4 | 20 | 30 | 1 10^6No_unit | -20.4 | -3.3 | -10.7 | -15.2 | 1.8 | 4.9 | 30 | 70 | -12.5 | COc1cc(-c2cn(C)c(=O)c3cnccc23)cc(OC)c1CN1CCN(CCOCCOCC(=O)N[C@H](C(=O)N2C[C@H](O)C[C@H]2C(=O)NCc2ccc(-c3scnc3C)cc2)C(C)(C)C)CC1
3 | 86 | 81 | 126 | 86 | – | – | – | – | – | – | – | – | – | – | – | – | – | – | – | – | COc1cc(-c2cn(C)c(=O)c3cnccc23)cc(OC)c1CN1CCN(CCOCCOCCOCCOCC(=O)NCc2ccc(S(=O)(=O)Nc3cccc4c(Cl)c[nH]c34)cc2)CC1
